Here are results for three compounds from paper PMC2119492 (The Journal of Cell Biology, 1993).

Assay type in all cases: cell-based, Saccharomyces cerevisiae
Test [1] concerns wild-type cells (RH144-3D). The test can be described thus: 35S-a-factor internalization assay. Conditions: after a 34 °C preincubation; data not shown.
For test [2], the system named is wild-type cells (RH144-3D). Kind of test: LY-CH accumulation in the vacuole. To be noted: LY 4 mg/ml, fluorescence microscopy, minimum of 46 cells counted. An outline of the steps:
(§1)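 Cells grown overnight at 24°C, then harvested and split. One half stayed at 24°C. The other was shifted slowly to 35°C by resetting the water bath, and lucifer yellow CH (4 mg/ml) was added once 35°C was reached. Cells were washed extensively in ice-cold 50 mM sodium succinate pH 5 with 10 mM sodium azide, then viewed by Nomarski and fluorescence optics with 20–25 s exposures. Cells with clear vacuolar staining were scored positive. Cells without staining but with a vacuole visible by Nomarski were scored negative.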

Test [3] relates to end3 cells (RH266-1D). The test can be described thus: LY-CH accumulation in the vacuole. To be noted: LY 4 mg/ml, fluorescence microscopy, minimum of 46 cells counted. Summed up: as §1
The subject of another test is end4 cells (RH268-1C). Kind of test: LY-CH accumulation in the vacuole. Conditions: LY 4 mg/ml, fluorescence microscopy, minimum of 46 cells counted. An outline of the steps:
as §1

The test system of test [4] is end3 cells (RH266-1D). Kind of test: a-factor sensitivity halo assay. To be noted: 24 °C. An outline of the steps:
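Halo assay. Early log-phase cells were counted, washed with YPUAD and embedded in YPUAD containing 0.8% agar at 47°C. Disks containing α-factor were placed on the agar surface, and the radius of the growth-inhibition zone was read. The radius is logarithmically proportional to strain sensitivity.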

As for `C[C@@H]1C[C@@H]([C@H](O)CC2CC(=O)NC(=O)C2)C(=O)[C@@H](C)C1` [cycloheximide], the “effect of cycloheximide on a-factor internalization kinetics” value in test [1] is reported as “identical to cells which receive no cycloheximide”.

As for Lucifer yellow-CH [LY], the “% of cells showing vacuolar labeling” value in test [2] (24 °C, 2 h) is given as 92%; in test [2] (35 °C, 1 h), 97%; in the test on end3 cells (RH266-1D) [3] (24 °C, 2 h), 4%; with end3 cells (RH266-1D) [3] (35 °C, 1 h), 4%; in the test with end4 cells (RH268-1C) (24 °C, 2 h), 10%; in the test on end4 cells (RH268-1C) (35 °C, 1 h), 0%.

With alpha-factor, in the test on end3 cells (RH266-1D) [4], the “a-factor needed to form the same size halo, relative to end4 or wild-type cells” value is on record as “approximately two times less”.
